One block for each molecule: values may come before it. The source made the active and inactive calls. The rule behind the calls is not given here.
Key:
[1] = molecular target: T1, Free fatty acid receptor 1 (Homo sapiens, UniProt O14842); experiment: Agonist activity at human GPR40 expressed in CHOA12 cells assessed as induction of Ca2+ mobilization by FLIPR assay; type: functional, cell-based
[2] = molecular target: T1, Free fatty acid receptor 1; experiment: Agonist activity at human GPR40 expressed in CHOA12 cells assessed as induction of Ca2+ mobilization at 8.3 uM by FLIPR assay relative to compound 2; type: functional, cell-based
[3] = (§1) Stability in human liver microsomes assessed as parent compound remaining at 1 to 3 uM incubated for 20 mins in presence NADPH measured up to 90 mins by LC/MS/MS analysis; type: ADME, microsome; conditions: liver microsomes, read-out: Stability
Summary of the method: (§2)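 Human or rat liver microsomal incubations. The read-outs were % parent remaining, % D-ring dealkylation metabolites, % GSH adducts, and half-life (min). The metabolites followed were CYP450-mediated oxidative de-alkylation products (phenols) and GSH conjugates.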

[4] = (§3) Stability in rat liver microsomes assessed as parent compound remaining at 1 to 3 uM incubated for 20 mins in presence NADPH measured up to 90 mins by LC/MS/MS analysis; type: ADME, microsome; conditions: liver microsomes, read-out: Stability; summary of the method: as §2
[5] = Clearance in cynomolgus monkey at 0.5 mg/kg, iv administered as single dose measured up to 24 hrs post dose by LC-MS/MS analysis; type: ADME, organism-based, Macaca fascicularis; conditions: in vivo
[6] = Volume of distribution at steady state in Beagle dog at 0.5 mg/kg, iv administered as single dose measured up to 24 hrs post dose by LC-MS/MS analysis; type: ADME, organism-based, Canis lupus familiaris; conditions: in vivo, read-out: Vdss
[7] = Half life in CD1 mouse at 1 mg/kg, iv administered as bolus dose or 1 mg/kg, po administered as single dose measured up to 24 hrs post dose by LC-MS/MS analysis; type: ADME, organism-based; conditions: in vivo
[8] = Half life in Sprague-Dawley rat at 1 mg/kg, iv administered as single dose measured up to 24 hrs post dose by LC-MS/MS analysis; type: ADME, organism-based; conditions: in vivo
[9] = (§4) Half life in human liver microsomes at 1 to 3 uM incubated for 20 mins in presence NADPH measured up to 90 mins by LC/MS/MS analysis; type: ADME, microsome; conditions: liver microsomes
[10] = Cmax in Sprague-Dawley rat at 3 mg/kg, po administered as single dose measured up to 24 hrs post dose by LC-MS/MS analysis; type: ADME, organism-based; design: dose 3 mg/kg, route oral; conditions: in vivo
[11] = Oral bioavailability in Sprague-Dawley rat at 3 mg/kg administered via gavage as single dose measured up to 24 hrs post dose by LC-MS/MS analysis; type: ADME, organism-based; conditions: in vivo
[12] = Volume of distribution at steady state in cynomolgus monkey at 0.5 mg/kg, iv administered as single dose measured up to 24 hrs post dose by LC-MS/MS analysis; type: ADME, organism-based, Macaca fascicularis; conditions: in vivo, read-out: Vdss
[13] = Half life in cynomolgus monkey at 0.5 mg/kg, iv administered as single dose measured up to 24 hrs post dose by LC-MS/MS analysis; type: ADME, organism-based, Macaca fascicularis; conditions: in vivo
[14] = Clearance in Beagle dog at 0.5 mg/kg, iv administered as single dose measured up to 24 hrs post dose by LC-MS/MS analysis; type: ADME, organism-based, Canis lupus familiaris; conditions: in vivo
[15] = Tmax in Sprague-Dawley rat at 3 mg/kg, po administered as single dose measured up to 24 hrs post dose by LC-MS/MS analysis; type: ADME, organism-based; conditions: in vivo
[16] = Half life in Beagle dog at 0.5 mg/kg, iv administered as single dose measured up to 24 hrs post dose by LC-MS/MS analysis; type: ADME, organism-based, Canis lupus familiaris; conditions: in vivo
[17] = Volume of distribution at steady state in Sprague-Dawley rat at 1 mg/kg, iv administered as single dose measured up to 24 hrs post dose by LC-MS/MS analysis; type: ADME, organism-based; conditions: in vivo, read-out: Vdss
[18] = Volume of distribution at steady state in CD1 mouse at 1 mg/kg, iv via bolus dose or 1 mg/kg, po administered as single dose measured up to 24 hrs post dose by LC-MS/MS analysis; type: ADME, organism-based; conditions: in vivo, read-out: Vdss
[19] = Clearance in Sprague-Dawley rat at 1 mg/kg, iv administered as single dose measured up to 24 hrs post dose by LC-MS/MS analysis; type: ADME, organism-based; conditions: in vivo
[20] = Clearance in CD1 mouse at 1 mg/kg, iv administered as bolus dose or 1 mg/kg, po administered as single dose measured up to 24 hrs post dose by LC-MS/MS analysis; type: ADME, organism-based; conditions: in vivo
[21] = (§5) Half life in rat liver microsomes at 1 to 3 uM incubated for 20 mins in presence NADPH measured up to 90 mins by LC/MS/MS analysis; type: ADME, microsome; conditions: liver microsomes
[22] = molecular target: T2, Peroxisome proliferator-activated receptor gamma (Homo sapiens, UniProt P37231); experiment: Agonist activity at PPARgamma (unknown origin)
T2 sequence (P37231 whole entry): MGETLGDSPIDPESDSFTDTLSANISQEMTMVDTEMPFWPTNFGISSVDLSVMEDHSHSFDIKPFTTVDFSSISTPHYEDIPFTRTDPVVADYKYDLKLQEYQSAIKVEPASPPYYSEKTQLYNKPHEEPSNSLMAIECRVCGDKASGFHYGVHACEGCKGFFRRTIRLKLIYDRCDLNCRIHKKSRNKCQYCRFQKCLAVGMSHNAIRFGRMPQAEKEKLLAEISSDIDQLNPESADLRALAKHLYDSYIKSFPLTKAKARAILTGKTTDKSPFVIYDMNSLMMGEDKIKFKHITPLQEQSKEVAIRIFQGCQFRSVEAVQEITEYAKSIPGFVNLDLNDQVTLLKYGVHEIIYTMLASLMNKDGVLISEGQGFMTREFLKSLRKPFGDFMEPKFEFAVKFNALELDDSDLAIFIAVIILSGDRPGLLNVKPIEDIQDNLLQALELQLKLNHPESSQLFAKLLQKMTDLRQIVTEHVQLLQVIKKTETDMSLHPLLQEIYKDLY

Liver [23] = experiment: (§6) Drug level in human liver microsomes treated with 2-((4S,5S)-1-(4-(((3R,4R)-1-(5-Chloro-2-methoxypyridin-4-yl)-3-methylpiperidin-4-yl)oxy)phenyl)-4-methyl-3-(trifluoromethyl)-4,5-dihydro-1H-pyrazol-5-yl)acetic acid at 1 to 3 uM incubated for 20 mins in presence of NADPH measured after 90 mins by LC/MS/MS analysis; type: ADME, microsome; summary of the method: as §2
Liver [24] = experiment: as §6, with “rat” for “human”; type: ADME, microsome; summary of the method: as §2
[25] = Volume of distribution at steady state in cynomolgus monkey at 0.2 mg/kg, iv administered as single dose measured up to 24 hrs post dose by LC-MS/MS analysis; type: ADME, organism-based, Macaca fascicularis; conditions: in vivo, read-out: Vdss
Liver [26] = experiment: as §1; type: ADME, microsome; conditions: microsomes, 20 min, 3 µM; summary of the method: as §2
Liver [27] = experiment: as §3; type: ADME, microsome; conditions: microsomes, 20 min, 3 µM; summary of the method: as §2
[28] = Tmax in cynomolgus monkey at 0.5 mg/kg, po administered as single dose measured up to 24 hrs post dose by LC-MS/MS analysis; type: ADME, organism-based, Macaca fascicularis; conditions: in vivo
[29] = Cmax in cynomolgus monkey at 0.5 mg/kg, po administered as single dose measured up to 24 hrs post dose by LC-MS/MS analysis; type: ADME, organism-based, Macaca fascicularis; design: dose 0.5 mg/kg, route oral; conditions: in vivo
[30] = Cmax in C57BL6 mouse at 3 mg/kg, po administered as single dose via gavage measured up to 24 hrs post dose by LC-MS/MS analysis; type: ADME, organism-based; design: dose 3 mg/kg, route oral; conditions: in vivo
[31] = Oral bioavailability in C57BL6 mouse at 3 mg/kg administered as single dose via gavage measured up to 24 hrs post dose by LC-MS/MS analysis; type: ADME, organism-based; conditions: in vivo
Liver [32] = experiment: as §4; type: ADME, microsome; conditions: microsomes, 20 min, 3 µM
[33] = Tmax in C57BL6 mouse at 3 mg/kg, po administered as single dose measured up to 24 hrs post dose by LC-MS/MS analysis; type: ADME, organism-based; conditions: in vivo
[34] = Half life in cynomolgus monkey at 0.2 mg/kg, iv administered as single dose measured up to 24 hrs post dose by LC-MS/MS analysis; type: ADME, organism-based, Macaca fascicularis; conditions: in vivo
[35] = Clearance in cynomolgus monkey at 0.2 mg/kg, iv administered as single dose measured up to 24 hrs post dose by LC-MS/MS analysis; type: ADME, organism-based, Macaca fascicularis; conditions: in vivo
Liver [36] = experiment: as §5; type: ADME, microsome; conditions: microsomes, 20 min, 3 µM
[37] = Oral bioavailability in cynomolgus monkey at 0.5 mg/kg administered via gavage as single dose measured up to 24 hrs post dose by LC-MS/MS analysis; type: ADME, organism-based, Macaca fascicularis; conditions: in vivo

T1 sequence (O14842 whole entry): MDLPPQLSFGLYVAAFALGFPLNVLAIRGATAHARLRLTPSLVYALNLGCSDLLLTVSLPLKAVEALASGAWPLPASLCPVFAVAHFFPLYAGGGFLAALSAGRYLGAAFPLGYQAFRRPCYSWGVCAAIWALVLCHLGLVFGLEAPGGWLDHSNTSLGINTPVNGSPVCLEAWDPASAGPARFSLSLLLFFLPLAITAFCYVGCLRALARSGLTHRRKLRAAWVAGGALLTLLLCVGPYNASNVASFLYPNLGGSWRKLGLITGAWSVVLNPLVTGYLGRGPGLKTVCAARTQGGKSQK

EC50 [1]: 680 nM
Structure (SMILES): COc1ccc(C#N)c(N2CCC(Oc3ccc(N4N=C(C(F)(F)F)[C@@H](C)[C@@H]4CC(=O)O)cc3)CC2)c1

Activity [2]: Active
Structure (SMILES): COc1ccc(F)c(N2CCC(Cc3ccc(N4C[C@H](C(F)(F)F)C[C@@H]4CC(=O)O)cc3)CC2)c1

remaining at 20 min, up to 3 µM [3]: 93% | remaining at 20 min, up to 3 µM [4]: 79% | clearance [5]: 4 mL/min/kg | Vd [6]: 0.6 L/kg | half-life [7]: 3.3 h | EC50 [1]: 150 nM | half-life [8]: 3.4 h | half-life [9]: 1.58 h | Cmax [10]: 3200 nM | bioavailability [11]: 89% | Vd [12]: 2.2 L/kg | half-life [13]: 9.4 h | clearance [14]: 2.6 mL/min/kg | Tmax [15]: 1.7 h | half-life [16]: 7.3 h | Vd [17]: 0.8 L/kg | Vd [18]: 0.7 L/kg | clearance [19]: 5 mL/min/kg | clearance [20]: 1.6 mL/min/kg | half-life [21]: 0.617 h
Structure (SMILES): CCOc1ccc(F)c(N2CC[C@@H](Oc3ccc(N4N=C(C(F)(F)F)[C@@H](C)[C@@H]4CC(=O)O)cc3)[C@H](F)C2)c1

EC50 [1]: 190 to 250 nM
Structure (SMILES): CCOc1cc(N2CC[C@@H](Oc3ccc(N4N=C(C(F)(F)F)[C@@H](C)[C@@H]4CC(=O)O)cc3)[C@H](C)C2)c(Cl)cn1

EC50 [22]: 2600 nM
Structure (SMILES): COc1ccc(F)c(-c2ccc(Cc3ccc(N4N=C(C(F)(F)F)[C@@H](C)[C@@H]4CC(=O)O)cc3)c(C)c2)c1

Drug uptake (Liver [23]): Metabolite_Detected | Drug uptake (Liver [24]): Metabolite_Detected
Structure (SMILES): C[C@@H]1CN(c2cc(O)ncc2Cl)CC[C@H]1Oc1ccc(N2N=C(C(F)(F)F)[C@@H](C)[C@@H]2CC(=O)O)cc1

EC50 [1]: 390 to 860 nM
Structure (SMILES): C[C@@H]1C(C(F)(F)F)=NN(c2ccc(OC3CCN(c4cccc(F)n4)CC3)cc2)[C@H]1CC(=O)O

EC50 [1]: 1200 to 2600 nM | Activity [2]: Active
Structure (SMILES): COc1ccc(F)c(N2CCC(Oc3ccc(N4CCC[C@@H]4CC(=O)O)cc3)CC2)c1

EC50 [1]: 450 to 720 nM
Structure (SMILES): CCc1ccc(F)c(N2CCC(Oc3ccc(N4N=C(C(F)(F)F)[C@@H](C)[C@@H]4CC(=O)O)cc3)CC2)c1

EC50 [1]: 70 nM
Structure (SMILES): COc1ccc(F)c(N2CC[C@@H](Oc3ccc(N4N=C(C(F)(F)F)[C@@H](C)[C@@H]4CC(=O)O)cc3)[C@H](F)C2)c1

EC50 [1]: 2550 to 2730 nM
Structure (SMILES): C[C@@H]1C(C(F)(F)F)=NN(c2ccc(OC3CCN(c4ccc(F)cc4)CC3)cc2)[C@H]1CC(=O)O

Vd [25]: 1.7 L/kg | Stability (Liver [26]): 42% | Stability (Liver [27]): 27% | Tmax [28]: 2 h | half-life [7]: 1.5 h | EC50 [22]: > 50000 nM | Cmax [29]: 200 nM | EC50 [1]: 110 nM | Cmax [30]: 3400 nM | bioavailability [31]: 96% | half-life [8]: 1.4 h | t1/2 (Liver [32]): 0.8 h | Cmax [10]: 1100 nM | bioavailability [11]: 36% | Tmax [33]: 1 h | Tmax [15]: 0.7 h | half-life [34]: 5.3 h | Vd [17]: 0.6 L/kg | clearance [35]: 6.6 mL/min/kg | Vd [18]: 0.8 L/kg | clearance [19]: 17 mL/min/kg | clearance [20]: 6 mL/min/kg | t1/2 (Liver [36]): 0.383 h | bioavailability [37]: 66%
Structure (SMILES): COc1ccc(F)c(N2CCC(Oc3ccc(N4N=C(C(F)(F)F)[C@@H](C)[C@@H]4CC(=O)O)cc3)CC2)c1

Source: ChEMBL document CHEMBL4020824, “Discovery of Potent and Orally Bioavailable Dihydropyrazole GPR40 Agonists” (J Med Chem, 2018)
